High-throughput results (PubChem)
NPY-Y2 PAM-ag: NPY-Y2 potentiators or agonists, primary screen, cell-based; Neuropeptide Y receptor type 2 (Homo sapiens), P49146; cells expressing NPY-Y2, potentiator/agonist read-out; activation, % at 3.6 µM; 220,000 compounds, 0.45% hits; AID 1359, 2008; in the data active = activation above about 27%;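 also: cells stimulated with NPY near EC25 plus isoproterenol at EC100; 0% = vehicle plus submaximal agonist and 100% = vehicle plus saturating agonist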
Target sequence (P49146 whole entry, looked up): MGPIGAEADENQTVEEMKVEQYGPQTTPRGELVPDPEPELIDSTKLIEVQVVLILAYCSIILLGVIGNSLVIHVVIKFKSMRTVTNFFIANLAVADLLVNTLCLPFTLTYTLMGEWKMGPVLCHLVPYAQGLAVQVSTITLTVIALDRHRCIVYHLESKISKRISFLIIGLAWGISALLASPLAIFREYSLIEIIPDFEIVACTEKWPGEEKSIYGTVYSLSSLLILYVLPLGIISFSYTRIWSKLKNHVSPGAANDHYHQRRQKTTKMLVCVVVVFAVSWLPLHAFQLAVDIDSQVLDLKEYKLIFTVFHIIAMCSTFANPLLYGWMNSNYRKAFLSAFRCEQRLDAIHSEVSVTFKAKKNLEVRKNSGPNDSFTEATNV
NPY Y1 blocker: NPY-Y1 receptor antagonists, primary screen, cell-based. 200,000 compounds, 1% hits. inhibition, % at 3.6 µM. HEK293-CNG Y1 cells, membrane potential fluorescence; NPY at EC95, then isoproterenol. AID 1040, 2008;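 active = inhibition above the campaign mean inhibition of all tested compounds plus 3 SD, cut at about 20% in these data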;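 also: 0% = DMSO wells given NPY plus isoproterenol and 100% = isoproterenol alone without NPY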
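Material: HEK293 cells co-expressing NPY Y1 receptor and cyclic-nucleotide gated channel. Timing: compound incubation 1 h at room temperature, readout 45 min post-stimulation. Signal: fluorescence, membrane potential probe.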
NPY Y2 blocker: NPY-Y2 receptor antagonists, primary screen, cell-based. Neuropeptide Y receptor type 2 (Homo sapiens), P49146. NPY-Y2 expressing cells, antagonist mode. inhibition, % at 2.7 µM. 140,000 compounds, 0.99% hits; in the data active = inhibition above about 17%;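 also: 0% = vehicle with agonist challenge and 100% = reference antagonist with challenge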
NPY-Y1 PAM-ag: NPY-Y1 receptor potentiators or agonists, primary screen, cell-based. 220,000 compounds, 0.37% hits. NPY-Y1 expressing cells, potentiator/agonist activation. Neuropeptide Y receptor type 1 (Homo sapiens), P25929. AID 1304, 2008. activation, % at 3.6 µM; in the data active = activation above about 33%, passing the limit was not always enough;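 also: cells stimulated with NPY at EC10 then isoproterenol at EC100; 0% = low agonist plus stimulus and 100% = saturating agonist plus stimulus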
NPY-Y1 pot conf: NPY-Y1 potentiators or agonists, confirmation, cell-based | shares compounds with NPY-Y1 PAM-ag | cell-based NPY-Y1 potentiator/agonist assay | activation, % at 3.6 µM | 280 compounds, 20% hits | AID 1546, 2009; in the data active = activation above about 45%;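 also: cells challenged with NPY at its EC10 plus isoproterenol stimulus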
NPY-Y2 counter: NPY-Y2 potentiators or agonists, counter-screen for NPY-Y1 potentiator project, cell-based, fluorescence. shares compounds with NPY-Y1 PAM-ag. HEK293-CNG cells, membrane-potential fluorescence (FLIPR), 1536-well. activation, % at 3.6 µM. 280 compounds, 20% hits; in the data active = activation above about 33%
NPY-Y1 ag: NPY-Y1 direct agonists without NPY, confirmation, counter-screen for NPY-Y1 potentiator project, cell-based, fluorescence | shares compounds with NPY-Y1 PAM-ag | HEK293 Y1-CNGC, membrane potential fluorescence, agonist mode | activation, % at 3.6 µM | 280 compounds, 50% hits | AID 1697, 2009;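 active = percent activation above the mean of DMSO-only control wells plus 3 SD of those wells, cut at about 18% in these data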;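 also: cells challenged with isoproterenol plus Ro 20-1724 with no NPY in test wells; Y1 agonism lowers isoproterenol-driven cAMP and reduces probe fluorescence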
NPY-Y2 agonist: NPY-Y2 direct agonists without NPY, counter-screen for NPY-Y1 potentiator project, cell-based, fluorescence; shares compounds with NPY-Y1 PAM-ag; HEK293 Y2-CNGC, membrane potential fluorescence, agonist mode; activation, % at 3.6 µM; 280 compounds, 67% hits; AID 1698, 2009;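 active = activation above the solvent-only control wells' mean plus 3 SD, cut at about 11% in these data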;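 also: 0% = DMSO with isoproterenol and 100% = 40 nM NPY maximal response; agonism lowers cAMP so well fluorescence drops in active wells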
CNGC counter: CNGC cAMP sensor activity inhibitors, counter-screen for NPY-Y1 potentiator/agonist project, cell-based, HEK293-CNG parental, membrane potential fluorescence, Y1 set; shares compounds with NPY-Y1 PAM-ag; isoproterenol cAMP; inhibition, % at 3.6 µM; 280 compounds, 42% hits; AID 1704, 2009;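 active = inhibition above the mean of stimulated solvent-only control wells plus 3 SD, cut at about 22% in these data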;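 also: 0% = isoproterenol-stimulated DMSO wells and 100% = unstimulated DMSO wells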
* marks the source's active call; other numbers are inactive results; . = no result given. A selection: hits, their analogues and other compounds. The true share with any hit is near 1.8%.

SMILES	NPY-Y2 PAM-ag	NPY Y1 blocker	NPY Y2 blocker	NPY-Y1 PAM-ag	NPY-Y1 pot conf	NPY-Y2 counter	NPY-Y1 ag	NPY-Y2 agonist	CNGC counter
Cc1ccc(NCc2n[nH]c(=S)n2Cc2ccccc2)cc1Cl	21	-4	.	45*	12	8	16	7	10
Cc1ccc(S(=O)(=O)N(CC(=O)Nc2ccccc2C(=O)O)c2ccc(Cl)cc2)cc1	3	4	.	44*	8	4	5	20*	7
COc1ccc([N+](=O)[O-])cc1N(CC(O)CN(C)C)S(=O)(=O)c1ccc(C)cc1 (centres undefined)	3	3	.	18	.	.	.	.	.
O=C1c2ccccc2C(=O)c2c([N+](=O)[O-])ccc(O)c21	-1	.	.	52*	41	43*	29*	33*	36*
O=C(CC1NCCc2ccccc21)Nc1ccc(Cl)cc1 (centres undefined)	-12	1	.	56*	-8	-5	-17	-10	-2
COCc1cnc(C)nc1N	-11	-1	.	13	.	.	.	.	.
O=C(Nc1ccc(Cl)cc1Cl)NC1CCN(S(=O)(=O)c2ccc(F)cc2)CC1	6	.	.	48*	42	30	18*	13*	14
O=C(COC(=O)c1ccc(NS(=O)(=O)c2cccs2)cc1O)NCc1ccccc1	-9	1	.	3	.	.	.	.	.
COc1ccccc1-n1c(C)nnc1SCC(N)=O	1	0	0	43*	1	4	-4	1	-5
Cc1ccc(-c2nnc(-c3ccc(NC(=O)Cc4cccs4)cc3)o2)cc1	0	3	0	50*	-22	-9	-13	3	0
Cc1ccc(C(=O)Nc2ccccc2-c2ccccc2)cc1S(=O)(=O)Nc1cccc(C)c1C	-25	4	15	-4	.	.	.	.	.
CC(C)(C)Nc1nc(Cl)nc(N(C#N)CN2C(=O)c3ccccc3S2(=O)=O)n1	9	-2	.	65*	46*	28	39*	29*	22*
COc1cc2c(cc1NC(=O)CSc1nnc(Cc3cccs3)n1Cc1ccco1)oc1ccccc12	6	-4	0	-23	.	.	.	.	.
CN(C(=O)COC(=O)c1ccc2ccccc2n1)C1CCS(=O)(=O)C1 (centres undefined)	-1	0	.	-25	.	.	.	.	.
Cc1ccccc1NCC(=O)N/N=C/c1c[nH]c2ccccc12	15	-10	.	46*	29	25	27*	18*	29*
CCN1CCN(c2cc(C)c3cc(NC(=S)N4CCCC(C)C4)ccc3n2)CC1 (centres undefined)	8	3	.	17	.	.	.	.	.
Brc1ccc(Nc2nc(-c3cccnc3)cs2)cc1	28	-11	.	37*	42	31	43*	38*	34*
Cc1ccc(C(=O)N2CCN(c3ccc([N+](=O)[O-])cc3-n3cccc3)CC2)cc1	-14	.	.	-23	.	.	.	.	.
N#Cc1ccc(NC(=O)Nc2ccc(Cl)cc2)cc1	27	-9	-2	49*	34	33	23*	28*	32*
O=C(COc1ccc(Cl)cc1Cl)NCCSc1ccc(Cl)cc1	-33	18	7	91*	-36	-23	-21	-1	-26
CN1CCN(c2ccc(NC(=O)c3ccc(C#N)cc3F)cc2Cl)CC1	-2	4	.	12	.	.	.	.	.
CC(O)C1CCC2C3CC[C@H]4CC(O)CCC4(C)C3CC3(OCCO3)C12C (some centres undefined)	9	2	-3	57*	6	3	-10	2	12
C=CCn1c(=N)n(CC(O)COc2ccccc2OC)c2ccccc21 (centres undefined)	-9	12	12	-8	.	.	.	.	.
CCN(c1ccc(NC(=O)COC(=O)c2cccs2)cc1)C(C)C	9	6	0	25	.	.	.	.	.
CC(=O)C(Cc1ccccc1)NC(=O)CN1CCN(Cc2ccccc2)CC1 (centres undefined)	-4	-1	.	4	.	.	.	.	.
SMILES	NPY-Y2 PAM-ag	NPY Y1 blocker	NPY Y2 blocker	NPY-Y1 PAM-ag	NPY-Y1 pot conf	NPY-Y2 counter	NPY-Y1 ag	NPY-Y2 agonist	CNGC counter
COc1ccc(CC(=O)Nc2ccc(C(C)=O)cc2)cc1	14	-9	.	37*	23	15	33*	35*	31*
COC(=O)c1[nH]c2ccccc2c1NC(=O)CN1CCN(C/C=C/c2ccccc2)CC1	7	2	5	-25	.	.	.	.	.
O=C(Nc1ccncc1)c1ccc2c(c1)C(=O)N(C1CCCCC1)C2=O	1	-1	2	45*	2	17	18*	5	2
COc1ccc(N=C2O/C(=C/c3sc(=S)n(CC4CCCO4)c3O)N=C2C#N)cc1 (centres undefined)	21	.	.	53*	42	45*	22*	48*	12
Cn1c(=O)[nH]c(=O)c2c1nc(N1CCCCC1)n2CCSc1nc2ccccc2o1	7	1	0	40*	-3	2	1	9	3
O=C(NCCC1=CCCCC1)C(=O)NCC(c1ccco1)N1CCN(c2ccc(F)cc2)CC1 (centres undefined)	6	-4	2	-6	.	.	.	.	.
O=C(CS(=O)(=O)c1ccc2ccccc2c1)N1CCCCCC1	-1	-2	.	15	.	.	.	.	.
O=C(CSc1nc2ccccc2s1)NCCOc1ccccc1	-14	7	8	-19	.	.	.	.	.
Cc1nonc1CC(=O)N1CCCC(C(=O)c2cccc(C(F)(F)F)c2)C1 (centres undefined)	-11	6	.	-1	.	.	.	.	.
O=C(Nc1ccc(OC(F)F)c(Cl)c1)c1ccccn1	-3	-2	.	39*	10	-4	-9	-10	1
CCOC(=O)CSc1nnc(CNC(=O)c2ccc(OC)cc2OC)n1-c1ccc(OC)cc1	0	7	1	5	.	.	.	.	.
